Data reported in PMC10582678 (Clinical and Translational Science, 2023).

Experiments:
[1] = Plasma pharmacokinetics, multiple ascending doses; type: in vivo, human; conditions: for CLss/F / AUC(0-t) / Cmax: mean ± SD; for AUC / Vd/F / concentration at 10 day / half-life / AUC(0-t) / Cmax / Tmax: human, plasma, oral; for AUC(0-t): AUC0-t; for Cmax: C max; for Tmax: T max
Procedure, shortened: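 This was a double-blind, placebo-controlled design with three cohorts of eight (6 active, 2 placebo). Cohorts received oral 200, 400 or 600 mg q.d. for 10 consecutive days, with extra predose trough samples on days 8 and 9. Plasma drug was measured by validated HPLC-tandem accurate mass spectrometry (5.00–5000 ng/mL). Noncompartmental parameters were reported for day 1 and day 10, with Rac(AUC) = AUC0-τ day 10/AUC0-t day 1.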

[2] = Safety, adverse events, single ascending dose; type: in vivo, human; conditions: for AEs / Decreased leukocyte count / Decreased neutrophil count / Increased ALT / Increased blood cholesterol / Increased blood triglycerides / Abdominal discomfort / Constipation / Decreased lymphocyte count / Dermatitis allergic / Dyspepsia / Increased AST / Increased blood bilirubin / Increased blood creatinine / Lethargy / Mouth ulceration / Oropharyngeal pain / Sinus arrythmia / Treatment discontinuation due to AEs / Upper respiratory tract infection: n (%)
Procedure, shortened: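 Safety was monitored by vital signs, clinical laboratory tests, physical examination, 12-lead ECG, AEs and SAEs. AEs were coded with MedDRA 23.1 and graded by CTCAE 5.0. Subjects were discharged 6 days after the last dose, with a follow-up visit 8–14 days after the last dose. The safety set comprised randomized subjects who received active drug or placebo and had post-dose safety data.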

[3] = 200 mg, MAD 200 mg q.d., Day 10
[4] = 400 mg, MAD 400 mg q.d., Day 10
[5] = 600 mg, MAD 600 mg q.d., Day 10
[6] = 27 subjects who received SAD 100 to 800 mg

N#CN1C[C@H](n2nc(-c3ccc(Oc4ccc(Cl)cn4)cc3)c(C(N)=O)c2N)CCC12CC2 [SN1011, 5-amino-3-(4-((5-chloro-2-pyridinyl)oxy)phenyl)-1-((6R)-4-cyano-4-azaspiro[2.5]octan-6-yl)-1H-pyrazole-4-carboxamide]
T last ([1]; MAD 200 mg q.d., Day 1, median (min, max)): 23.7 (23.7, 23.8) h | CLss/F ([1]; MAD 200 mg q.d., Day 10): 27.2 ± 13.4 (49%) L/h | T last ([1]; MAD 200 mg q.d., Day 10, median (min, max)): 120.0 (72.0, 120.0) h | T last ([1]; MAD 400 mg q.d., Day 1, median (min, max)): 23.8 (23.7, 23.9) h | CLss/F ([1]; MAD 400 mg q.d., Day 10): 27.4 ± 6.2 (23%) L/h | T last ([1]; MAD 400 mg q.d., Day 10, median (min, max)): 120.0 (120.0, 120.0) h | T last ([1]; MAD 600 mg q.d., Day 1, median (min, max)): 23.8 (23.7, 23.8) h | CLss/F ([1]; MAD 600 mg q.d., Day 10): 30.0 ± 9.8 (33%) L/h | T last ([1]; MAD 600 mg q.d., Day 10, median (min, max)): 120.0 (96.0, 120.0) h | AUC ([1]; 200 mg): 8690 ± 3420 ng·h/mL | Vd/F ([1]; 200 mg): 728 ± 161 L | concentration at 10 day ([1]; 200 mg): 257 ± 111 ng/mL | half-life ([1]; 200 mg): 20.5 ± 5.3 h | AUC(0-t) ([1]; 200 mg, MAD 200 mg q.d., Day 1): 4280 ± 1130 ng·h/mL | AUC(0-t) [1, 3]: 17300 ng·h/mL | Cmax ([1]; 200 mg, MAD 200 mg q.d., Day 1, N = 5): 260 ± 54.8 ng/mL | Cmax [1, 3]: 516 ± 172 ng/mL | Tmax ([1]; 200 mg, MAD 200 mg q.d., Day 1, median (min, max)): 3 h | Tmax ([1]; 200 mg, MAD 200 mg q.d., Day 10, median (min, max)): 3 h | AUC ([1]; 400 mg): 15200 ng·h/mL | Vd/F ([1]; 400 mg): 736 ± 181 L | concentration at 10 day ([1]; 400 mg): 419 ± 121 ng/mL | half-life ([1]; 400 mg): 19 ± 5.4 h | AUC(0-t) ([1]; 400 mg, MAD 400 mg q.d., Day 1): 9170 ± 1640 ng·h/mL | AUC(0-t) [1, 4]: 26400 ng·h/mL | Cmax ([1]; 400 mg, MAD 400 mg q.d., Day 1): 727 ± 183 ng/mL | Cmax [1, 4]: 1070 ± 234 ng/mL | Tmax ([1]; 400 mg, MAD 400 mg q.d., Day 1, median (min, max)): 4 h | Tmax ([1]; 400 mg, MAD 400 mg q.d., Day 10, median (min, max)): 3.5 h | AUC ([1]; 600 mg): 22000 ng·h/mL | Vd/F ([1]; 600 mg): 872 ± 345 L | concentration at 10 day ([1]; 600 mg): 531 ± 264 ng/mL | half-life ([1]; 600 mg): 20.4 ± 4.1 h | AUC(0-t) ([1]; 600 mg, MAD 600 mg q.d., Day 1): 12200 ng·h/mL | AUC(0-t) [1, 5]: 40300 ng·h/mL | Cmax ([1]; 600 mg, MAD 600 mg q.d., Day 1): 910 ± 332 ng/mL | Cmax [1, 5]: 1600 ± 497 ng/mL | Tmax ([1]; 600 mg, MAD 600 mg q.d., Day 1, median (min, max)): 4 h | Tmax ([1]; 600 mg, MAD 600 mg q.d., Day 10, median (min, max)): 2.5 h | Tmax ([1]; MAD, steady-state conditions, across 200-600 mg q.d.): 2.5 to 3.5 h | steady-state in the plasma achieved on ([1]; once daily administration): 8 days | blood triglycerides increased [2, 6]: 18.5% | neutrophil count decreased [2, 6]: 14.8% | number of AEs [2, 6]: 13 | subjects who experienced AEs [2, 6]: 33.3% | white blood cell count decreased [2, 6]: 7.4% | AEs ([2]; SAD 100 mg, any grade): 0 | Decreased leukocyte count ([2]; SAD 100 mg, any grade): 0 | Decreased neutrophil count ([2]; SAD 100 mg, any grade): 0 | Increased ALT ([2]; SAD 100 mg, any grade): 0 | Increased blood cholesterol ([2]; SAD 100 mg, any grade): 0 | Increased blood triglycerides ([2]; SAD 100 mg, any grade): 0 | Abdominal discomfort ([2]; SAD 100 mg): 0 | Constipation ([2]; SAD 100 mg): 0 | Decreased lymphocyte count ([2]; SAD 100 mg): 0 | Dermatitis allergic ([2]; SAD 100 mg): 0 | Dyspepsia ([2]; SAD 100 mg): 0 | Increased AST ([2]; SAD 100 mg): 0 | Increased blood bilirubin ([2]; SAD 100 mg): 0 | Increased blood creatinine ([2]; SAD 100 mg): 0 | Lethargy ([2]; SAD 100 mg): 0 | Mouth ulceration ([2]; SAD 100 mg): 0 | Oropharyngeal pain ([2]; SAD 100 mg): 0 | Sinus arrythmia ([2]; SAD 100 mg): 0 | Treatment discontinuation due to AEs ([2]; SAD 100 mg): 0 | Upper respiratory tract infection ([2]; SAD 100 mg): 0 | AEs ([2]; SAD 200 mg, any grade): 2 (33.3) | Decreased leukocyte count ([2]; SAD 200 mg, any grade): 0 | Decreased neutrophil count ([2]; SAD 200 mg, any grade): 0 | Increased ALT ([2]; SAD 200 mg, any grade): 1 (16.7) | Increased blood cholesterol ([2]; SAD 200 mg, any grade): 1 (16.7) | Increased blood triglycerides ([2]; SAD 200 mg, any grade): 2 (33.3) | Abdominal discomfort ([2]; SAD 200 mg): 0 | Constipation ([2]; SAD 200 mg): 0 | Decreased lymphocyte count ([2]; SAD 200 mg): 0 | Dermatitis allergic ([2]; SAD 200 mg): 0 | Dyspepsia ([2]; SAD 200 mg): 0 | Increased AST ([2]; SAD 200 mg): 0 | Increased blood bilirubin ([2]; SAD 200 mg): 0 | Increased blood creatinine ([2]; SAD 200 mg): 0 | Lethargy ([2]; SAD 200 mg): 0 | Mouth ulceration ([2]; SAD 200 mg): 0 | Oropharyngeal pain ([2]; SAD 200 mg): 0 | Sinus arrythmia ([2]; SAD 200 mg): 0 | Treatment discontinuation due to AEs ([2]; SAD 200 mg): 0 | Upper respiratory tract infection ([2]; SAD 200 mg): 0 | AEs ([2]; SAD 400 mg, any grade): 2 (33.3) | Decreased leukocyte count ([2]; SAD 400 mg, any grade): 0 | Decreased neutrophil count ([2]; SAD 400 mg, any grade): 0 | Increased ALT ([2]; SAD 400 mg, any grade): 0 | Increased blood cholesterol ([2]; SAD 400 mg, any grade): 0 | Increased blood triglycerides ([2]; SAD 400 mg, any grade): 2 (33.3) | Abdominal discomfort ([2]; SAD 400 mg): 0 | Constipation ([2]; SAD 400 mg): 0 | Decreased lymphocyte count ([2]; SAD 400 mg): 0 | Dermatitis allergic ([2]; SAD 400 mg): 0 | Dyspepsia ([2]; SAD 400 mg): 0 | Increased AST ([2]; SAD 400 mg): 0 | Increased blood bilirubin ([2]; SAD 400 mg): 0 | Increased blood creatinine ([2]; SAD 400 mg): 0 | Lethargy ([2]; SAD 400 mg): 0 | Mouth ulceration ([2]; SAD 400 mg): 0 | Oropharyngeal pain ([2]; SAD 400 mg): 0 | Sinus arrythmia ([2]; SAD 400 mg): 0 | Treatment discontinuation due to AEs ([2]; SAD 400 mg): 0 | Upper respiratory tract infection ([2]; SAD 400 mg): 0 | AEs ([2]; SAD 600 mg, any grade): 3 (50.0) | Decreased leukocyte count ([2]; SAD 600 mg, any grade): 1 (16.7) | Decreased neutrophil count ([2]; SAD 600 mg, any grade): 3 (50.0) | Increased ALT ([2]; SAD 600 mg, any grade): 0 | Increased blood cholesterol ([2]; SAD 600 mg, any grade): 0 | Increased blood triglycerides ([2]; SAD 600 mg, any grade): 0 | Abdominal discomfort ([2]; SAD 600 mg): 0 | Constipation ([2]; SAD 600 mg): 0 | Decreased lymphocyte count ([2]; SAD 600 mg): 0 | Dermatitis allergic ([2]; SAD 600 mg): 0 | Dyspepsia ([2]; SAD 600 mg): 0 | Increased AST ([2]; SAD 600 mg): 0 | Increased blood bilirubin ([2]; SAD 600 mg): 0 | Increased blood creatinine ([2]; SAD 600 mg): 0 | Lethargy ([2]; SAD 600 mg): 0 | Mouth ulceration ([2]; SAD 600 mg): 0 | Oropharyngeal pain ([2]; SAD 600 mg): 0 | Sinus arrythmia ([2]; SAD 600 mg): 0 | Treatment discontinuation due to AEs ([2]; SAD 600 mg): 0 | Upper respiratory tract infection ([2]; SAD 600 mg): 0 | AEs ([2]; SAD 800 mg, any grade): 2 (33.3) | Decreased leukocyte count ([2]; SAD 800 mg, any grade): 1 (16.7) | Decreased neutrophil count ([2]; SAD 800 mg, any grade): 1 (16.7) | Increased ALT ([2]; SAD 800 mg, any grade): 0 | Increased blood cholesterol ([2]; SAD 800 mg, any grade): 0 | Increased blood triglycerides ([2]; SAD 800 mg, any grade): 1 (16.7) | Abdominal discomfort ([2]; SAD 800 mg): 0 | Constipation ([2]; SAD 800 mg): 0 | Decreased lymphocyte count ([2]; SAD 800 mg): 0 | Dermatitis allergic ([2]; SAD 800 mg): 0 | Dyspepsia ([2]; SAD 800 mg): 0 | Increased AST ([2]; SAD 800 mg): 0 | Increased blood bilirubin ([2]; SAD 800 mg): 0 | Increased blood creatinine ([2]; SAD 800 mg): 0 | Lethargy ([2]; SAD 800 mg): 0 | Mouth ulceration ([2]; SAD 800 mg): 0 | Oropharyngeal pain ([2]; SAD 800 mg): 0 | Sinus arrythmia ([2]; SAD 800 mg): 0 | Treatment discontinuation due to AEs ([2]; SAD 800 mg): 0 | Upper respiratory tract infection ([2]; SAD 800 mg): 0 | Abdominal discomfort ([2]; SAD All SN1011, N = 27): 0 | Constipation ([2]; SAD All SN1011, N = 27): 0 | Decreased leukocyte count ([2]; SAD All SN1011, N = 27): 2 (7.4) | Decreased lymphocyte count ([2]; SAD All SN1011, N = 27): 0 | Decreased neutrophil count ([2]; SAD All SN1011, N = 27): 4 (14.8) | Dermatitis allergic ([2]; SAD All SN1011, N = 27): 0 | Dyspepsia ([2]; SAD All SN1011, N = 27): 0 | Increased ALT ([2]; SAD All SN1011, N = 27): 1 (3.7) | Increased AST ([2]; SAD All SN1011, N = 27): 0 | Increased blood bilirubin ([2]; SAD All SN1011, N = 27): 0 | Increased blood cholesterol ([2]; SAD All SN1011, N = 27): 1 (3.7) | Increased blood creatinine ([2]; SAD All SN1011, N = 27): 0 | Increased blood triglycerides ([2]; SAD All SN1011, N = 27): 5 (18.5) | Lethargy ([2]; SAD All SN1011, N = 27): 0 | Mouth ulceration ([2]; SAD All SN1011, N = 27): 0 | Oropharyngeal pain ([2]; SAD All SN1011, N = 27): 0 | Sinus arrythmia ([2]; SAD All SN1011, N = 27): 0 | Treatment discontinuation due to AEs ([2]; SAD All SN1011, N = 27): 0 | Upper respiratory tract infection ([2]; SAD All SN1011, N = 27): 0
